bCat KO growth – beta-catenin-lacking colon tumor cell growth suppression | 140,000 tested, 1.5% active | HCT116 beta-catenin knockout viability, CellTiter-Glo, 60 h; hits give low values | viability, % at 10 µM;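 active = viability at or under a set limit, the compound median less 4 SD, cut at about 6% in these data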
HCT116 PTEN-null – PTEN-deleted cell growth suppression. HCT116 PTEN-null viability, CellTiter-Glo, 60 h; hits give low values. viability, % at 10 µM. 140,000 tested, 1.2% active;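 active = viability at or below a set limit, 4 SD under the median of all tested compounds, cut at about 3.7% in these data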;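 also: PTEN knockout HCT116 line with beta catenin targeted HCT116 as companion control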
Phagocyt inh – macrophage phagocytosis inhibition; AID 1029; inhibition, % at 5 µM; J774A.1 macrophage IgG-bead phagocytosis, imaging; 110,000 tested, 0.07% active;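 active = inhibition above the mean of the plate negative controls plus 5 SD, cut at about 13% in these data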;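 also: phagocytic index as fraction of beads internalized from green versus red external bead signal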
Fibroblast inh – blocks proliferation of human lung fibroblasts. LL 47 human lung fibroblast viability, ATP luminescence; hits give low values. viability, % at 10 µM. 85,000 tested, 1.1% active;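 active = viability at or below 50% in the single dose screen; inactive = viability above 50%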;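 also: compound exposure lasted 72 h before the ATP readout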
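Test system: LL 47 human lung fibroblasts / Incubation: 72 h compound exposure at 37 °C after overnight plating / Technique: luminescent ATP detection, CellTiter-Glo / Compound dosing: 0.1% DMSO in all compound wells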
HUVEC prolif 384 – human endothelial cell proliferation inhibition. viability, % at 10 µM (by protocol). 86,000 tested, 1.1% active. HUVEC proliferation, CellTiter-Glo luminescence, 72 h; hits give low values;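 active = viability at or below 30%; inactive = viability above 30%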
H69AR inhibit – growth inhibitors of human H69AR lung tumor cells; viability, % at 10 µM; AID 598; 85,000 tested, 6% active; H69AR lung tumor viability, ATP luminescence, 72 h; hits give low values;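 active = viability at or below 40%; inactive = viability above 40%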;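 also: multidrug resistant small cell line overexpressing MRP-1 efflux transporter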
Of the large screens only hits and unclear results are named; the others gave an inactive call. The sample as a whole holds a higher share of hits than the screen did.

CC1CC1C(=O)OCC(=O)NCc1ccccc1Cl (centres undefined)	H69AR inhibit 29.3
COc1ccccc1OCCN1CSC(=S)N(C)C1	bCat KO growth 4.0 (no result: Fibroblast inh, HUVEC prolif 384, H69AR inhibit)
O=C(NCCN1CCOCC1)N1c2ccccc2Sc2ccccc21	none (no result: Phagocyt inh, Fibroblast inh, HUVEC prolif 384, H69AR inhibit)
CCNc1ccc(C(=O)OCC)cc1NC(=O)c1cccc(N(C)C)c1	H69AR inhibit 22.1
Cc1cccc(NC(=O)Cn2cnc3ccccc3c2=O)c1C	none
CCCOCCOC(=O)C1=C(C)NC(=O)NC1c1cc(Cl)c(O)c(OC)c1 (centres undefined)	none
CCN(CCCNC(=O)C1CCN(S(=O)(=O)c2cnc[nH]2)CC1)c1cccc(C)c1	none
CN(C)CCCNCCNC(=O)/C=N\O	none (no result: Fibroblast inh, HUVEC prolif 384, H69AR inhibit)
CN=C1S/C(=C\c2ccc(N3CCOCC3)cc2C)C(=O)N1C	none (no result: Phagocyt inh, Fibroblast inh, HUVEC prolif 384, H69AR inhibit)
Cc1sc2ncnc(NCC(c3ccco3)N3CCCC3)c2c1C (centres undefined)	H69AR inhibit 36
Cc1cc(C)c(S(=O)(=O)N2CCCCC2)c(C)c1N(C)S(=O)(=O)c1ccc(Cl)cc1	none (no result: Fibroblast inh, HUVEC prolif 384, H69AR inhibit)
COc1cc(Br)cc2cc(C(=O)OC3CCN(C)CC3)c(=O)oc12	H69AR inhibit 36 (no result: bCat KO growth, HCT116 PTEN-null, Phagocyt inh)
CN(C)S(=O)(=O)c1ccc(/C(O)=C2/C(=O)C(=O)N(CCN3CCCCC3)C2c2cccnc2)cc1 (centres undefined)	none (no result: bCat KO growth, HCT116 PTEN-null, Phagocyt inh)
Cn1c(NCC(O)c2ccccc2)nc2c1c(=O)n(Cc1ccc(Cl)c(Cl)c1)c(=O)n2C (centres undefined)	H69AR inhibit 13 (no result: bCat KO growth, HCT116 PTEN-null, Phagocyt inh)
CCCCOc1ccc(C(=O)C(CN2CCOCC2)c2ccccc2)cc1 (centres undefined)	bCat KO growth 1.9, HCT116 PTEN-null 2.0, HUVEC prolif 384 2.3, H69AR inhibit 1.0 (no result: Phagocyt inh)
CCOc1ccc(NC(=O)C/C(N)=N/O)cc1	none
Cc1cc(C)c(NC(=O)c2ccc(CNS(=O)(=O)c3cc(C(F)(F)F)ccc3Cl)cc2)c(C)c1	none (no result: Fibroblast inh, HUVEC prolif 384, H69AR inhibit)
CCOC(=O)CSC1=NC(=O)CS1	none
Fc1ccc(CSc2nsc(SCc3ccc(F)cc3)n2)cc1	none
CC1CCN(c2nc3c(c(=O)[nH]c(=O)n3C)n2CCSc2nc3ccccc3o2)CC1	none
CC(=O)Nc1nn(C)c2nc3cc(C)ccc3cc12	none
CC(C)(C)C(=O)NC(NC(=O)C(C)(C)C)c1ccc([N+](=O)[O-])cc1	none (no result: Fibroblast inh, HUVEC prolif 384, H69AR inhibit)
C=CCn1c(O)c(N=NC(=S)Nc2cccc(OC)c2)c2ccccc21	none (no result: Fibroblast inh, HUVEC prolif 384, H69AR inhibit)
O=C1COC(c2ccccc2)C2CCCCN12 (centres undefined)	none (no result: Fibroblast inh, HUVEC prolif 384, H69AR inhibit)
CC(C)Sc1nnc(CNC(=O)C23CC4CC(CC(C4)C2)C3)n1C1CCCCC1	none (no result: Fibroblast inh, HUVEC prolif 384, H69AR inhibit)
COC(=O)c1cc(OC)c(OC)cc1NC(=O)c1oc2ccccc2c1C	none (no result: bCat KO growth, HCT116 PTEN-null, Phagocyt inh)
O=c1c2c3nc4ccccc4nc3n(/N=C/c3ccco3)c2ncn1CCC1=CCCCC1	HUVEC prolif 384 28.7 (no result: bCat KO growth, HCT116 PTEN-null)
O=C1C(Cl)=C(NCCCO)C(=O)c2ccccc21	H69AR inhibit 7.4
Cc1ccc(OCC(O)Cn2c(=N)n(CCN3CCOCC3)c3ccccc32)cc1 (centres undefined)	none
CSc1ccccc1C(=O)NCc1ccc2c(c1)OCO2	none
CCn1ncc(C2=NOC(C(=O)NCc3ccc(OC)cc3)C2)c1C (centres undefined)	H69AR inhibit 21.2
CC1(c2ccc(Cl)cc2Cl)OCC(Cn2ccnc2)O1 (centres undefined)	H69AR inhibit 34
Cc1ccc(OCC(O)Cn2c(=N)n(CCN3CCCCC3)c3ccccc32)cc1 (centres undefined)	bCat KO growth 2.3, HCT116 PTEN-null 2.9 (no result: Fibroblast inh, HUVEC prolif 384, H69AR inhibit)
CCOCC(=O)Nc1cccc(OC)c1	H69AR inhibit 28 (no result: Phagocyt inh)
COc1cccc(-c2nc(NCC3CCCO3)c3ccccc3n2)c1O (centres undefined)	H69AR inhibit 32 (no result: Phagocyt inh)
Cc1ccc(S(=O)(=O)N2CCC(C(=O)OCc3ccc([N+](=O)[O-])cc3)CC2)cc1	none (no result: Fibroblast inh, HUVEC prolif 384, H69AR inhibit)
CN1CCN(CCCNc2nc3ccccc3c3nc(-c4ccccc4)nn23)CC1	H69AR inhibit 27.9 (no result: bCat KO growth, HCT116 PTEN-null, Phagocyt inh)
CCOC(=O)c1c(C)[nH]c(C(=O)CSc2nnc(-c3ccncc3)n2CC)c1C	none (no result: Fibroblast inh, HUVEC prolif 384, H69AR inhibit)
Cn1c(NCC(O)c2ccccc2)nc2c1c(=O)n(Cc1ccc(Cl)cc1)c(=O)n2C (centres undefined)	none
CC(C)(C)OC(=O)N1CC=C2C(C#N)=C(N)C(C#N)(C#N)[C@H](c3cccnc3)[C@H]2C1	none (no result: Fibroblast inh, HUVEC prolif 384, H69AR inhibit)
Cc1cccnc1Nc1nc(-c2ccc(O)c(O)c2)cs1	H69AR inhibit 28
COc1ccccc1OCCCCN1CCN(c2ccccc2OC)CC1	none
COc1ccc(C(=O)C(CN2CCCC2)c2ccccc2)cc1 (centres undefined)	bCat KO growth 2.2, HCT116 PTEN-null 1.1, Fibroblast inh 10, H69AR inhibit 1.2
C/C=C/CSc1nc2c(c(=O)[nH]c(=O)n2C)n1Cc1ccc(C)cc1	H69AR inhibit 18.4
C=CCNC(=O)C1CC(=O)N(c2ccc(OCC(=O)Nc3ccc(Cl)c(C(F)(F)F)c3)cc2)C1 (centres undefined)	bCat KO growth 1.9, HCT116 PTEN-null 1.9, H69AR inhibit 14
CCN(CC)S(=O)(=O)c1cccc2c(N(C)C)cccc12	none (no result: Phagocyt inh, Fibroblast inh, HUVEC prolif 384, H69AR inhibit)
CCCCCN=Cc1c(C)[nH]n(-c2nc3ccccc3s2)c1=O	Fibroblast inh 29, HUVEC prolif 384 13, H69AR inhibit 6.4
CC(=O)O[C@]1(C(C)=O)CC[C@H]2[C@@H]3C=C(Cl)C4=CC(=O)CC[C@]4(C)[C@H]3CC[C@@]21C	H69AR inhibit 19.1 (no result: Phagocyt inh)
Clc1cccc(Cl)c1COn1nnc2ccccc21	H69AR inhibit 35
CCN(Cc1ccccc1)S(=O)(=O)c1ccc(S(=O)(=O)N(Cc2ccccn2)Cc2ccco2)cc1	H69AR inhibit 22
Cc1cc(N2CCOCC2)ccc1/C=C\[N+](=O)[O-]	bCat KO growth 4.4 (no result: Fibroblast inh, HUVEC prolif 384, H69AR inhibit)
O=C(COC(=O)c1ccc(CNS(=O)(=O)c2ccc(F)c(Cl)c2)cc1)NCC1CCCCC1	none (no result: Fibroblast inh, HUVEC prolif 384, H69AR inhibit)
Cc1ccc(C)c(N2CCN(C(=O)c3ccc(Cn4c(=O)[nH]c5ccccc5c4=O)cc3)CC2)c1	H69AR inhibit 7.5
COC(=O)COc1ccc(S(=O)(=O)NCCC2=CCCCC2)cc1Cl	HUVEC prolif 384 10
COc1ccc(C(=O)C(OC(=O)c2ccccc2)c2ccccc2)cc1 (centres undefined)	none (no result: Phagocyt inh, Fibroblast inh, HUVEC prolif 384, H69AR inhibit)
O=C(OCc1cnc(Cl)s1)c1cccc(Cl)c1Cl	none (no result: Fibroblast inh, HUVEC prolif 384, H69AR inhibit)
CN(C)CCC(=O)c1ccc(Cl)cc1	H69AR inhibit 19
Cn1c(=O)c2c(nc(NCc3ccc4c(c3)OCO4)n2Cc2ccccc2Cl)n(C)c1=O	H69AR inhibit 38.3
CCCCn1c(=N)n(CC(O)COc2cccc(C)c2)c2ccccc21 (centres undefined)	bCat KO growth 1.7, HCT116 PTEN-null 1.5, H69AR inhibit 1.6
